NR3A LBD binder: binders of NR3A ligand-binding domain, primary screen, biophysical, differential scanning fluorimetry, uHTS; Glutamate receptor ionotropic, NMDA 3A (GRIN3A) ligand-binding domain; NR3A LBD differential scanning fluorimetry, Tm shift; 0% = protein alone, 100% = glycine-bound protein; Tm shift relative to glycine control, % at 25 µM; hit rate 2.5% among 340,000;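 active = melting temperature shift of at least 10% of the positive control shift, at one fixed dose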
PAFAH1B3 FP inh: PAFAH1B3 enzyme inhibitors, primary screen, biochemical, fluorescence polarization, human | recombinant PAFAH1B3, FP-rhodamine probe | Platelet-activating factor acetylhydrolase IB subunit alpha1 (Homo sapiens), Q15102 | inhibition, % at 3.39 µM | hit rate 0.28% among 340,000 | AID 492972, 2010;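 active = inhibition above the screen-wide average of all tested compounds plus 3 SD, cut at about 25% in these data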
PAFAH2 FP inh: PAFAH2 enzyme inhibitors, primary screen, biochemical, fluorescence polarization, human. hit rate 0.99% among 340,000. inhibition, % at 3.39 µM. Platelet-activating factor acetylhydrolase 2, cytoplasmic (Homo sapiens), Q99487. recombinant PAFAH2, FP-rhodamine activity probe;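 active = inhibition above the mean over all tested compounds plus 3 SD, cut at about 30% in these data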;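 note: inhibitors block probe labeling of enzyme so polarization drops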
UCH37 DUB inh: inhibitors of human UCH37 deubiquitinase, primary screen, biochemical, Ub-AMC cleavage, fluorescence | Ubiquitin carboxyl-terminal hydrolase isozyme L5 (Homo sapiens), Q9Y5K5 | purified proteasome/UCH37 | hit rate 0.33% among 330,000 | AID 588478, 2011 | inhibition, % (test concentration not listed);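 active = mean inhibition over replicate wells above about 20%, limit read from the data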
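Material: Human UCH37 enzyme supplied as purified proteasome complex | Schedule: 30 min preincubation with enzyme, 25 min cleavage at room temperature | Detection: AMC fluorescence 355/460 nm | Measure: % inhibition of Ub-AMC cleavage fluorescence | Controls: Wells without proteasome as full block, compound-free enzyme plus substrate as uninhibited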
PAFAH1B2 FP inh: PAFAH1B2 enzyme inhibitors, primary screen, biochemical, fluorescence polarization, human | Platelet-activating factor acetylhydrolase IB subunit alpha2 (Homo sapiens), P68402 | recombinant PAFAH1B2, FP-rhodamine activity probe | inhibition, % at 3.39 µM | hit rate 1.2% among 340,000;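 active = inhibition above the mean of all tested compounds plus 3 SD, cut at about 24% in these data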
pPAFAH inh: pPAFAH enzyme inhibitors, primary screen, biochemical, fluorescence polarization, human. AID 463082, 2010. recombinant pPAFAH, FP-rhodamine probe fluorescence polarization. inhibition, % at 3.39 µM. hit rate 1.5% among 330,000. Platelet-activating factor acetylhydrolase (Homo sapiens), Q13093;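 active = inhibition above the mean inhibition across the screen plus 3 SD, cut at about 25% in these data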;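 note: inhibitors block binding of the rhodamine activity-based probe so polarization drops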
Target sequence (Q13093 whole entry, looked up): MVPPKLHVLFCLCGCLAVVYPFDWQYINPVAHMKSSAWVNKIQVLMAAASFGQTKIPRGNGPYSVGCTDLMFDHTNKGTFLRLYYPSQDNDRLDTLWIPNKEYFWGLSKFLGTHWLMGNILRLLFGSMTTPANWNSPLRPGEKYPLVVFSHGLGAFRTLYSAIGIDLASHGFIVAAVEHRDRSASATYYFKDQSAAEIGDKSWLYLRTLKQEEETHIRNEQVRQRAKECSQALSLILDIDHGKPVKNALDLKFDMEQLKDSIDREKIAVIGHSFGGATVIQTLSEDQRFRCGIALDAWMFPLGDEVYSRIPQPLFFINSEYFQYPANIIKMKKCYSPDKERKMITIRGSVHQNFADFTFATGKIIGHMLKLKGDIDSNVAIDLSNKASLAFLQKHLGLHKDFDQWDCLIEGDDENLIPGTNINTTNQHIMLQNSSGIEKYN
A number is an active result; - = inactive; . = no result shown. Shown are actives, neighbours in structure and some others; about 4.8% of the full set was active somewhere.

SMILES | NR3A LBD binder | PAFAH1B3 FP inh | PAFAH2 FP inh | UCH37 DUB inh | PAFAH1B2 FP inh | pPAFAH inh
S=C(NN=Cc1ccc(Cl)c(Cl)c1)Nc1ccccc1Cl | . | . | . | - | . | .
CC(=NO)c1noc(C)c1C(=O)Nc1nccs1 | . | . | . | - | . | .
CN1C(=O)c2cccc3c(S(=O)(=O)NCCc4ccccc4)ccc1c23 | 16 | - | - | - | - | -
Cc1ccccc1NC(=O)C(=O)N/N=C/c1cccc(Br)c1 | 34 | - | - | . | - | -
C(=Nn1cnnc1)c1ccccn1 | . | . | . | - | . | .
COc1cccc(/C=N/N(C)C2=NS(=O)(=O)c3ccccc32)c1O | - | - | - | . | - | -
C(=NNc1ccc2nncn2n1)c1ccco1 | . | . | . | - | . | .
COc1cc(-c2nnc(SCC(=O)c3ccc(C)cc3)o2)cc(OC)c1OC | 10.6 | - | - | - | - | -
O=C1CCC/C=C\C[C@@H](CC(=O)N(CCO)Cc2ccccc2)C(=O)N2CCC[C@H]2CO1 | - | - | - | - | - | -
O=C(/C=C/c1ccc(O)cc1)c1ccccc1 | - | - | - | - | - | -
Cn1c(=O)c2c(nc(N3CCc4ccccc4C3)n2Cc2ccc(Br)cc2)n(C)c1=O | 11 | - | - | - | - | -
O=C(COC(=O)c1cnccn1)Nc1cc(S(=O)(=O)N2CCOCC2)ccc1Cl | - | - | - | - | - | -
COc1ccc(-c2cc(=O)oc3cc(OC(C)C(=O)O)ccc23)cc1 (centres undefined) | - | - | - | - | - | -
Cc1ccc(-c2c(C(=O)NCc3ccccc3)oc(=O)c3ccccc23)cc1 | - | - | - | - | - | 32
COc1ccc(CN2C(=O)c3ccccc3C(C=NOCc3ccc(Cl)cc3)C2=O)cc1 (centres undefined) | . | . | . | - | . | .
CC(=NNc1ccc(Cl)c(C(=O)O)c1)c1ccccn1 | . | . | . | - | . | .
C#CCOc1ccc(Cl)cc1C=NO | . | . | . | - | . | .
COc1ccc(C=NNC(=O)c2cc(C(C)(C)C)[nH]n2)cc1COc1ccc(F)cc1F | . | . | . | - | . | .
Cc1ccc(-c2csc(NC(=O)c3cccc([N+](=O)[O-])c3)n2)cc1 | 24.6 | - | - | - | - | -
CC1Cc2cc(S(=O)(=O)N3CCN(c4ccc(Cl)cc4)CC3)ccc2N1C(=O)C1CC1 (centres undefined) | - | - | - | - | - | -
CCOc1ccc(CCNS(=O)(=O)c2ccc3c(c2)N(C(C)=O)CCO3)cc1OCC | - | - | - | - | - | -
Cc1occc1C(=O)Nc1ccc(OCc2ccccc2)cc1 | 26.2 | - | - | - | - | -
CCOc1ccc(NC(=O)c2cc3ccccc3cc2OC)cc1 | 32 | - | - | - | - | -
CCC(=O)Nc1cccc(-c2nc3ccccc3o2)c1 | - | - | - | - | - | -
Cc1ccc2[nH]cc(C(=O)CCl)c2c1 | 38.0 | - | - | - | - | -
SMILES | NR3A LBD binder | PAFAH1B3 FP inh | PAFAH2 FP inh | UCH37 DUB inh | PAFAH1B2 FP inh | pPAFAH inh
COc1ccc2cc(C(=O)Nc3ccc(F)cc3)sc(=O)c2c1OC | 21 | - | - | . | - | -
COc1ccc(C(=O)NCC(=O)OCC(=O)N2N=C(c3ccc(Cl)cc3)CC2c2ccco2)cc1OC (centres undefined) | 11 | - | - | - | - | -
Cc1nnsc1C(=O)NC(C)C12CC3CC(CC(C3)C1)C2 (centres undefined) | - | - | - | - | 29.3 | -
Cc1cc(=O)[nH]c(NN=Cc2cccc([N+](=O)[O-])c2)n1 | . | . | . | - | . | .
CC1CCCC(NC(=O)COC(=O)COc2ccccc2Cl)C1C (centres undefined) | - | - | - | - | - | -
CCCCC1=CC2=CC(=O)C(C)(OC(=O)c3ccc(Cl)nc3)C(=O)C2=CO1 (centres undefined) | . | . | . | . | . | 53.5
O=C(NN=Cc1ccc[nH]1)c1ccccc1O | . | . | . | - | . | .
CC(=O)Nc1ccc(NC(=O)Nc2ccccc2)cc1 | 19 | - | - | - | - | -
COc1cc(C2Nc3cccc4cccc(c34)N2)ccc1O | - | 37.4 | - | - | 24.7 | -
